An excerpt weighted towards active compounds, which were near 1.8% of everything screened.
SIAE primary – human SIAE inhibitors, primary screen, biochemical, fluorescence polarization, FP-Rh probe, 1536-well HTS; SIAE FP-Rh probe binding; inhibition, % at 9.66 µM; 370,000 compounds, 0.69% hits; AID 1053197, 2014;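 active means inhibition above a cutoff: mean of compounds within the control limits plus 3 SD of those, cut at about 17% in these data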
Tn7 DDE FP – inhibitors of Tn7 peptide binding to fibrin DD(E), primary screen, biochemical, fluorescence polarization, human fibrin, Tn7 probe | inhibition, % at 8.3 µM | FP displacement of FITC-Tn7 peptide from fibrin DD(E); 0% = median of compound wells per plate | 370,000 compounds, 0.13% hits | Fibrinogen beta chain (Homo sapiens), P02675;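 active means inhibition above the mean of compounds falling within the control limits plus 3 SD of them, cut at about 14% in these data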
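Assay system: human fibrin DD(E) protein / Input: 2 µM fibrin DD(E) / Benchmarks: high control of 10 µM Aha-Tn7 peptide / Measured by: fluorescence polarization of the labelled Tn7 tracer / Medium: Tris buffer with calcium and detergent, pH 7.8 / Timing: 10 min compound pre-incubation, 3 h probe incubation at room temperature / Repeats: one replicate per compound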
Tn6 DDE FP – inhibitors of Tn6 peptide binding to fibrin DD(E), primary screen, biochemical, fluorescence polarization, human fibrin, Tn6 probe | Fibrin DD(E) TRITC-Tn6 fluorescence polarization displacement | inhibition, % at 8.3 µM | 370,000 compounds, 0.21% hits;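 active means inhibition above a per-campaign cutoff: mean of compounds within control limits plus 3 SD, cut at about 15% in these data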
ABHD4 inh – ABHD4 inhibitors, primary screen, biochemical, fluorescence polarization, mouse. AID 720543, 2013. inhibition, % at 8.92 µM. (Lyso)-N-acylphosphatidylethanolamine lipase (Mus musculus), Q8VD66. 370,000 compounds, 0.54% hits. purified mABHD4, FP-Rh probe fluorescence polarization;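 active means inhibition exceeding the mean over every tested compound plus 3 SD, cut at about 30% in these data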
Target sequence (Q8VD66 whole entry, looked up): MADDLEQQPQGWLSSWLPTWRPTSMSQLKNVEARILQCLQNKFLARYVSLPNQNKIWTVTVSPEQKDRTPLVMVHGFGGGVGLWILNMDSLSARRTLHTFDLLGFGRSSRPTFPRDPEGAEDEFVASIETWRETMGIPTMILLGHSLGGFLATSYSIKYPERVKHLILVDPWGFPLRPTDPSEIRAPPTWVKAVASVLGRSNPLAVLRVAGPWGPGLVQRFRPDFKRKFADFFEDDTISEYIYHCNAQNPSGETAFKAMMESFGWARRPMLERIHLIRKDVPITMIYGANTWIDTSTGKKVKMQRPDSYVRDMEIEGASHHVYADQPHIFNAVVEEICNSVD
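Assay system: wild-type mouse ABHD4 protein; compound: single nominal dose of 8.92 µM, 0.89% DMSO final; schedule: 45 min + 60 min at 25 °C; measured by: FP readout, ex 525 nm / em 598 nm; evaluation: % inhibition of FP-Rh probe binding versus controls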
TCR CD3 inh – inhibitors of human TCR-CD3 interaction, primary screen, biochemical, fluorescence, TAMRA-labeled TCR probe; 360,000 compounds, 0.37% hits; AID 651800, 2012; inhibition, % at 9.4 µM;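 further: recombinant mutant TCR 2C K166C tagged with TAMRA read by polarization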
HTRA1 inhibitor – HTRA1 serine protease inhibitors, primary screen, biochemical, fluorescence polarization, HTS; recombinant HTRA1, FP-rhodamine activity-based probe; inhibition, % at 5.96 µM; 340,000 compounds, 0.5% hits; AID 504803, 2011; in the data active means inhibition above about 36%
HTRA1 conf – HTRA1 protease inhibitors, retest, confirmation, biochemical, fluorescence polarization; 1,600 compounds, 66% hits; inhibition, % at 5.96 µM; recombinant HTRA1, FP-rhodamine activity-based probe; shares compounds with HTRA1 inhibitor;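 active means mean inhibition over three repeats above a set limit taken from the earlier primary screen, cut at about 37% in these data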;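 further: inhibitors block probe binding so polarization drops and inhibition rises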
BSA TAMRA ctr – compounds interfering with TAMRA-BSA probe, counter-screen for TCR-CD3 interaction inhibitor project, biochemical, fluorescence, TAMRA-labeled BSA; shares compounds with TCR CD3 inh; TAMRA-labeled BSA probe fluorescence counterscreen; inhibition, % at 9.4 µM; 1,200 compounds, 10% hits; AID 652035, 2013; in the data active means inhibition above about 23%
TCR-CD3 inh conf – TCR-CD3 interaction inhibitors, retest, confirmation, biochemical, fluorescence, TAMRA-labeled TCR probe. shares compounds with TCR CD3 inh. TAMRA-labeled TCR probe fluorescence binding assay. inhibition, % at 9.4 µM. 1,200 compounds, 48% hits
mABHD4 conf – ABHD4 inhibitors, retest, confirmation, biochemical, fluorescence polarization, mouse. inhibition, % at 8.92 µM. shares compounds with ABHD4 inh. purified mABHD4, FP-Rh probe fluorescence polarization. 1,800 compounds, 55% hits;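 active means mean inhibition across replicates above the hit cutoff set in the primary screen, cut at about 30% in these data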
Of the large screens only hits and unclear results are named; the others gave an inactive call (follow-up assays come after a bar, where shown); ! = not active in a repeat. Unless noted, no stated cut-off is given here; in the data, active means inhibition above about 19%; inactive means the rest.

Oc1cc(CNCc2ccccc2)c(O)cc1CNCc1ccccc1	ABHD4 inh 41.5, HTRA1 inhibitor 57.0 | HTRA1 conf 52.2 | mABHD4 conf 57.7
Cc1ccc(C)n1-c1ccc(N(C)C)cc1	ABHD4 inh 31.7, HTRA1 inhibitor 38.2 | HTRA1 conf 39.6 | mABHD4 conf inactive
O=C(NC1CCC1)c1ccc(C#CC2CC2)c[n+]1[O-]	none (no result: TCR CD3 inh, HTRA1 inhibitor)
COc1cc(O)c(C(CC(=O)N2CCC(C)CC2)c2ccc3c(c2)OCO3)c(OC)c1 (configuration not stated)	none (no result: TCR CD3 inh, HTRA1 inhibitor)
CC(=O)NC12CC3CC(C1)CC(C(=O)N1CCN(S(=O)(=O)c4ccc(C(C)C)cc4)CC1)(C3)C2	none
C[C@@H](CO)N(Cc1cn(Cc2ccccc2)nn1)S(=O)(=O)c1ccccc1Br	none (no result: TCR CD3 inh, HTRA1 inhibitor)
CCN1CCCCC(NC(=O)c2cccc(C(F)(F)F)c2)C1=O (configuration not stated)	none (no result: TCR CD3 inh, HTRA1 inhibitor)
N#CCC[C@H]1CC[C@]2(CCCN(C(=O)c3ccccc3)C2)O1	none (no result: TCR CD3 inh, HTRA1 inhibitor)
Cc1ccc(S(=O)(=O)Nc2cc(Cl)c(O)c3ncccc23)cc1	ABHD4 inh 48, HTRA1 inhibitor 70 | HTRA1 conf 54 | mABHD4 conf 57
Cc1cc(C)c(C)c(N=Nc2nc3ccccc3n2C)c1C	ABHD4 inh 40.4, HTRA1 inhibitor 37.2 | HTRA1 conf 43.4 | mABHD4 conf 54.9
C=CCn1c(SCC(=O)c2ccc(OC)cc2)nnc1-c1cc2cccc(OC)c2o1	none
CCc1ccc(/C=C/C(=O)c2cc(Br)ccc(=O)c2O)cc1	ABHD4 inh 37.6, HTRA1 inhibitor 67.4 | HTRA1 conf 66.0 | mABHD4 conf inactive
CC(C)(C)c1ccc2c(c1)OC(C(=O)N/N=C/c1ccc[nH]1)CO2 (configuration not stated)	none (no result: TCR CD3 inh, HTRA1 inhibitor)
CC1CCCN(CCCNC(=O)c2ccc3c(c2)N(Cc2ccc(F)cc2)C(=O)c2ccccc2S3=O)C1 (configuration not stated)	none
Cc1cccc(C)c1NC(=O)CNC(=O)c1c(C)nn(-c2ccccc2)c1Cl	none
O=C(NN=Cc1c(O)ccc2ccccc12)c1ccc2c(c1)OCO2	TCR CD3 inh 21, HTRA1 inhibitor 37 | HTRA1 conf inactive | BSA TAMRA ctr inactive | TCR-CD3 inh conf 22
O=C(CCn1nnc(-c2cccs2)n1)NCc1ccco1	none (no result: TCR CD3 inh, HTRA1 inhibitor)
O=S1(=O)Nc2c(ccc3cccnc23)-c2ccccc21	HTRA1 inhibitor 36 (no result: SIAE primary, Tn7 DDE FP, Tn6 DDE FP, ABHD4 inh, TCR CD3 inh) | HTRA1 conf inactive
CO[C@H]([C@H](C)/C=C/N(C)C=O)[C@@H](C)C(=O)CC[C@H](C)[C@H](O)[C@H](C)[C@H]1OC(=O)/C=C/C(C)=C/C[C@H](O)C[C@@H]2C=CC[C@@H](C[C@H](OC)[C@@H](C)[C@@H](OC)C[C@@H](OC)[C@@H]1C)O2	none (no result: TCR CD3 inh, HTRA1 inhibitor)
COc1cc(Sc2ccc(C)cc2)c(OC)cc1N	ABHD4 inh 33.9, HTRA1 inhibitor 45.8 | HTRA1 conf 43.7 | mABHD4 conf 41.1
Cc1cccc(/C=C/C(=O)c2cc(Br)ccc(=O)c2O)c1	ABHD4 inh 35.7, HTRA1 inhibitor 57.1 | HTRA1 conf 59.0 | mABHD4 conf inactive
NC(=S)N=Nc1c(O)cc(O)c2[nH]c(=O)ccc12	ABHD4 inh 34, TCR CD3 inh 30, HTRA1 inhibitor 61 | HTRA1 conf 43 | mABHD4 conf 77
NC(=O)CC1Nc2cccc3cccc(c23)NC1=O (configuration not stated)	none
O=C(OCC#CCSc1nnc(-c2ccc(Cl)cc2)o1)c1ccc(F)cc1	none (no result: TCR CD3 inh, HTRA1 inhibitor)
CC(=O)Nc1c(O)nc(SCc2ccccc2C#N)[nH]c1=O	none
Cc1ccc(/C=C2\SC(=S)N(CCC(=O)NNC(=O)c3ccc(O)cc3)C2=O)cc1	none
CN1CCc2cccc3c2[C@H]1Cc1ccc(O)c(O)c1-3	SIAE primary 18!, ABHD4 inh 88, HTRA1 inhibitor 59 | HTRA1 conf 50 | mABHD4 conf inactive
O=C1CC(N(O)c2ccccc2)C(=O)N1c1cc(Cl)cc(Cl)c1 (configuration not stated)	ABHD4 inh 45, TCR CD3 inh 25, HTRA1 inhibitor 40 | HTRA1 conf inactive | BSA TAMRA ctr inactive | TCR-CD3 inh conf inactive | mABHD4 conf inactive
C=C1c2cccc(O)c2C(=O)C2C(=O)[C@]3(O)C(=O)C(C(N)=O)C(=O)[C@@H](N(C)C)[C@@H]3[C@@H](O)[C@H]12 (some centres not stated)	SIAE primary 47, ABHD4 inh 85, TCR CD3 inh 28, HTRA1 inhibitor 46 | HTRA1 conf 38 | BSA TAMRA ctr inactive | TCR-CD3 inh conf inactive | mABHD4 conf inactive
COCCN1Cc2cc(C(=O)OC)c3c(c2C1=O)c1cc(OC)ccc1n3C(=O)c1ccccc1	none (no result: HTRA1 inhibitor)
Oc1c(I)cc(I)c2cccnc12	SIAE primary 34.4, ABHD4 inh 32.7, HTRA1 inhibitor 72.1 | HTRA1 conf 65.7 | mABHD4 conf inactive
O=C1c2c(O)ccc(O)c2C(=O)c2c(NCCNCCO)ccc(NCCNCCO)c21	ABHD4 inh 33!, HTRA1 inhibitor 72 | HTRA1 conf 59 | mABHD4 conf 37
O=C(O)c1ccc(O)c2ncccc12	none (no result: HTRA1 inhibitor)
COC(=O)C(NC(C)=O)(Nc1ccc(Br)cn1)C(F)(F)F (configuration not stated)	none
CN1C(=O)c2cc(NC(=O)Cc3ccccc3)ccc2OC[C@H]2O[C@H](CC(=O)O)CC[C@H]21	none (no result: TCR CD3 inh, HTRA1 inhibitor)
CCCCOc1ccc(C(=O)NC2CCCCN(Cc3ccc(Cl)cc3)C2=O)cc1 (configuration not stated)	none (no result: TCR CD3 inh, HTRA1 inhibitor)
